Bioassay records from PubChem.
Sampled rows, rich in hits. Any-hit rate of the full collection: about 1.5%.
CTSL1 counter: cathepsin L1 inhibition, PFM18AAP counter-screen; recombinant F. hepatica cathepsin L1, Z-Leu-Arg-MCA fluorescence; actives 0.49% (n = 300,000); inhibition, % at 5.96 µM;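 active = inhibition above the mean of all tested compounds plus 3 SD, set per screening campaign, cut at about 17% in these data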;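 note: 0% = plate median of test compound wells and 100% = 1 µM Z-Phe-Ala-diazomethylketone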
UCH37 inh: blocks the human deubiquitinase UCH37; purified proteasome/UCH37, Ub-AMC cleavage fluorescence; inhibition, % (test concentration not listed); actives 0.33% (n = 330,000); AID 588478;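 active = mean inhibition over replicate wells above about 20%, limit read from the data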;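 note: 0% = compound-free wells with enzyme and 100% = wells lacking proteasome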
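System: Proteasome-associated human UCH37 deubiquitinase; Input: 0.15 nM proteasome in added enzyme buffer; Also added: Ub-AMC substrate from 1 µM stock; Incubation: 30 min compound-proteasome preincubation then 25 min substrate reaction, room temperature; Detection: fluorescence, ex 355 nm, em 460 nm; Read-out: % inhibition of Ub-AMC cleavage fluorescence; Benchmarks: no-proteasome and no-compound wells.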
DAGLB inhibitor: blocks human DAGLB lipase activity | HEK293T DAGLB membrane lysate, EnzChek fluorogenic substrate | inhibition, % at 5.17 µM | actives 0.059% (n = 340,000); in the data active = inhibition above about 34%;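 note: 0% = enzyme with vehicle and 100% = wells lacking enzyme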
NRP1-CendR mod: NRP-1/CendR interaction modulation; actives 0.85% (n = 360,000); FAM-RPARPAR peptide binding to NRP-1, fluorescence polarization; inhibition, % at 25 µM; O14786;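 active = inhibition or corrected inhibition above about 18%, plus a signal ratio from 0.5 to 1.5, limit read from the data, passing the limit was not always enough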
Target sequence (O14786 whole entry, looked up): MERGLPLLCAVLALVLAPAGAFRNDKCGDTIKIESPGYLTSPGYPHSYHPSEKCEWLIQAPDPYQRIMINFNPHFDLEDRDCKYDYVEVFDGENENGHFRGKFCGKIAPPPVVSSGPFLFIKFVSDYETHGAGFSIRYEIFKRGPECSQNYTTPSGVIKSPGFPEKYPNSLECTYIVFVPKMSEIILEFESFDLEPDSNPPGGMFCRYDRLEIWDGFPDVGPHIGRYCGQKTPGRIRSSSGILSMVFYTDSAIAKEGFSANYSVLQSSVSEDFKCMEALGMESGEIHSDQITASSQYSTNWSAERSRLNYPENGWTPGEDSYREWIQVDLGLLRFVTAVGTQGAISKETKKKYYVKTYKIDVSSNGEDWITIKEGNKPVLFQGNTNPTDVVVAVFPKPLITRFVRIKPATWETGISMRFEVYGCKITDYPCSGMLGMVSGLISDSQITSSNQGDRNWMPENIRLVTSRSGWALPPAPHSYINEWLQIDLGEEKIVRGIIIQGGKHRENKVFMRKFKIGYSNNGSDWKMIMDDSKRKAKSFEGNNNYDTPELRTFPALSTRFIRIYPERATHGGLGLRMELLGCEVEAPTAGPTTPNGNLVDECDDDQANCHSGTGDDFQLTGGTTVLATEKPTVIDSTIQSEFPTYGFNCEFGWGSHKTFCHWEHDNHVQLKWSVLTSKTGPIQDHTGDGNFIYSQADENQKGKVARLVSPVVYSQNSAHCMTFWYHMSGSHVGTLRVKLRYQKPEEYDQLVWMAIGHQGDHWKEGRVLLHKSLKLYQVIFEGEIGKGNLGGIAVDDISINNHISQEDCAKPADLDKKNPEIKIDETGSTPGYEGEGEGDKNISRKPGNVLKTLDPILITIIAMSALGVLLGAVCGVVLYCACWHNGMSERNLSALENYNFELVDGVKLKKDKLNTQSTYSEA
MT1-MMP act inh: inhibitors of human MT1-MMP activation; HT1080 RFP-PRO-GFP cells, GFP/RFP ratio fluorescence, overnight; percent of plate control window, DMSO zero; GFP/RFP ratio change, % at 20 µM; actives 0.061% (n = 360,000);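 active = GFP/RFP ratio change of at least 30% with cell ATP level not reduced by more than half and red fluorescence within 50% of control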
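Assay system: RFP-PRO-GFP reporter HT1080 cells; read-out basis: GFP/RFP fluorescence ratio; benchmarks: DMSO wells and RFP-L50D-GFP cells; doses: 20 µM single dose, 1% DMSO; schedule: overnight cell settling, then overnight compound exposure, 37 °C, 5% CO2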
DAGLB inh conf: DAGLB (human) inhibition, confirmation screen; HEK293T DAGLB membrane lysate, EnzChek fluorogenic substrate; inhibition, % at 5.17 µM; shares compounds with DAGLB inhibitor; actives 73% (n = 190); AID 504445;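 active = mean inhibition over triplicate wells above a set limit taken from the primary lipase screen, cut at about 34% in these data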;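 note: 0% = DAGLB with DMSO and 100% = wells lacking DAGLB enzyme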
UCH37 confirm: confirmation of human UCH37 deubiquitinating enzyme inhibitors; shares compounds with UCH37 inh; Proteasome-bound UCH37, Ub-AMC cleavage fluorescence; inhibition, % at 20 µM; actives 27% (n = 480); AID 624100;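 active = average inhibition over replicates above about 50%, so the earlier screening hit is confirmed, limit read from the data; inactive = the rest, counted as false positives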;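 note: based on cleavage rate fitted by regression over a 30 min kinetic read; 0% = proteasome plus Ub-AMC and 100% = Ub-AMC without proteasome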
MT1-MMP conf: blocks activation of human MT1-MMP in validation testing. AID 652235. actives 10% (n = 200). inhibition, % at 20 µM. HT1080 RFP-PRO-GFP cells, GFP and RFP fluorescence ratio, overnight. shares compounds with MT1-MMP act inh;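 active = inhibition of at least 50% in the primary cell screen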
An asterisk follows results filed as active; . = not tested or not shown; ! = not active in a repeat.

SMILES	CTSL1 counter	UCH37 inh	DAGLB inhibitor	NRP1-CendR mod	MT1-MMP act inh	DAGLB inh conf	UCH37 confirm	others
CC(C)c1cc(C(=O)NN=Cc2cccnc2)n[nH]1	.	2	.	.	.	.	.
CCOC(=O)/C(C#N)=C(C)/C=C1\Sc2ccccc2N1CC	6	2	-4	130	-198	.	.
COc1ccc(C=NNS(=O)(=O)c2ccccc2)cc1OC(=O)c1ccc(C)cc1	.	2	.	.	.	.	.
CCOc1cccc(-c2cc(C(=O)NN=Cc3ccc(OC)c(CN4CCOCC4)c3)c3ccccc3n2)c1	.	-3	.	.	.	.	.
COc1cc(/C=C2\SC(=O)N(c3ccccc3Cl)C2=O)cc([N+](=O)[O-])c1O	.	14	42*	6	31*	38*	.	MT1-MMP conf=27
O=Nc1c(-c2c(O)[nH]c3cc(Br)ccc23)[nH]c2ccccc12	0	4	47*	-19	77*	59*	.	MT1-MMP conf=70*
COc1ccc(OC)c(C2/C(=C(/O)c3cnn(-c4ccccc4)c3C)C(=O)C(=O)N2CCN(C)C)c1 (stereo not drawn)	0	35*	-1	-8	3	.	14
CC/C(=N\Nc1ccc([N+](=O)[O-])cc1[N+](=O)[O-])c1ccc(O)cc1	0	.	39*	12	35*	38*	.	MT1-MMP conf=27
Nc1cc(-c2cccc([N+](=O)[O-])c2)[nH]n1	0	39*	0	-8	-3	.	6
O=c1cc2oc3cc(O)c(O)cc3c(-c3ccccc3[N+](=O)[O-])c-2cc1O	5	13	43*	-14	41*	29	.	MT1-MMP conf=51*
C=CCn1c(COc2ccccc2)nnc1SCC(=O)NN=Cc1ccc(C)cc1	.	-1	.	.	.	.	.
O=S(=O)(/N=C(/Nc1ccc(Cl)c(S(=O)(=O)N2CCOCC2)c1)c1ccc(F)cc1)c1ccccc1	-1	3	-2	-6	-1	.	.
CC1CC(C)CN(S(=O)(=O)N2CCCC(C(=O)NCCCN3CCCCC3C)C2)C1 (stereo not drawn)	0	1	-3	11	-6	.	.
COc1ccc(C=NNC(=O)c2ccncc2)cc1CN1CCN(c2ccc(F)cc2)CC1	.	8	.	.	.	.	.
Cc1cc(N(CCO)CCO)ccc1N=Nc1cc(F)ccc1F	8	6	43*	4	33*	45*	.	MT1-MMP conf=39
O=C1c2cccc(Cl)c2C(=O)c2c1cccc2N1CCCC1	-7	7	44*	16	46*	64*	.	MT1-MMP conf=16
O=C(Nc1ccccc1N1CCCC1)c1ccc(Br)o1	4	1	-3	-15	-3	.	.
Cn1ncc(Cl)c1C(=O)NN=Cc1cccc(OC2CSC2)c1	.	5	.	.	.	.	.
COc1ccc2c(c1)[nH]c1c(=O)n(N=Cc3ccc(OC)c(COc4ccccn4)c3)cnc12	.	6	.	.	.	.	.
CC1=NN(C(=O)CSCc2ccccc2)C(O)(c2ccccc2)C1 (stereo not drawn)	-7	32*	2	-5	0	.	16
Cc1[nH]n(-c2ccccc2)c(=O)c1C(C[N+](=O)[O-])c1ccccc1Cl (stereo not drawn)	-5	30*	0	31*	2	.	1
CC1=C(SCc2ccccc2)C(=O)c2ccccc2C1=O	.	32*	-7	9	-30	.	48
COC(=O)c1ccccc1NC1=C/C(=N\S(=O)(=O)c2cccs2)c2ccccc2C1=O	52*	30*	42*!	20	2	55*	55*!
NC(=O)C1CCN(C2=C(Cl)C(=O)c3ccccc3C2=O)CC1	24*	82*	2	22	6	.	17
O=C(CSc1nc2ccccc2c(=O)n1-c1ccccc1)NN=C/C=C/c1ccccc1[N+](=O)[O-]	.	6	.	.	.	.	.
SMILES	CTSL1 counter	UCH37 inh	DAGLB inhibitor	NRP1-CendR mod	MT1-MMP act inh	DAGLB inh conf	UCH37 confirm	others
NS(=O)(=O)c1ccc(Nc2ccc([N+](=O)[O-])c3nonc23)cc1	7	26*	13	-123	-39	.	5
Nc1nc(-c2ccccc2)c(N=Nc2cccc3ccccc23)s1	-3	8	61*	-5	34*	66*	.	MT1-MMP conf=38
COc1ccccc1C(=O)NCC(=O)NN=C(C)Cc1ccccc1	.	0	.	.	.	.	.
O=C(NNc1c2ccccc2nc2ccccc12)c1ccccc1O	2	-4	48*	1	32*	82*	.	MT1-MMP conf=39
CC(C)c1c(C(=O)NN=Cc2ccoc2)nnn1-c1nonc1N	.	3	.	.	.	.	.
O=C(O)CSc1cc(NS(=O)(=O)c2cccc([N+](=O)[O-])c2)c2ccccc2c1O	.	30*	-10	-29	-21	.	83*
CC(=NNC(=O)c1cccc(NN=C(C)c2cc(O)ccc2O)c1)c1cc(O)ccc1O	.	35*	.	.	.	.	-34
CC1CC(C)CN(C(=O)c2ccc3c(c2NCCO)C(=O)c2ccccc2C3=O)C1 (stereo not drawn)	2	6	44*	6	60*	63*	.	MT1-MMP conf=45
COc1cc(C=NN2C(=O)c3ccccc3NC2(C)c2cccc([N+](=O)[O-])c2)cc(Br)c1O (stereo not drawn)	.	0	.	.	.	.	.
Cc1cc([N+](=O)[O-])c(-c2ccc(C=Nn3cnnc3)o2)cc1Cl	.	1	.	.	.	.	.
Cc1cc(N=Nc2ccccc2C(=O)O)c(C)c(C)c1O	7	25*	35*	-98	14	48*	39
CCCC1=C(C(=O)OCC)C(c2ccc(OC)c(C)c2OC)C(C#N)=C(N)O1 (stereo not drawn)	-3	31*	-2	5	1	.	-39
Nc1nc(-c2ccccc2)c(N=Nc2ccccc2Cl)s1	4	14	65*	-7	42*	91*	.	MT1-MMP conf=47
CC(C)NC(=O)c1c(CSc2ccc(Cl)cc2)noc1C(=O)NCc1ccccc1	1	7	-6	13	-5	.	.
CCC(O)=NS(=O)(=O)c1ccc(N=NN(C)C)cc1	.	8	.	.	.	.	.
CCOC(=O)C(NC(=O)CCl)(Nc1sc(C)c(CC)c1C#N)C(F)(F)F (stereo not drawn)	10	1	-2	6	-4	.	.
CCc1nnc(NS(=O)(=O)c2ccc(Nc3ccc([N+](=O)[O-])c4nonc34)cc2)s1	1	35*	36*	-99	2	32	31
CCN(CC)c1ccc(C=NNC(=O)Cc2cccs2)c(O)c1	.	-12	.	.	.	.	.
O=C1CCCC2=C1C1(O)C(=O)c3ccccc3C1(O)O2 (stereo not drawn)	5	65*	0	8	2	.	79*
COc1ccc(-c2ccc(C(c3c(C)[nH][nH]c3=O)c3c(C)[nH][nH]c3=O)o2)c([N+](=O)[O-])c1	.	8	1	9	0	.	.
